Data on 17 molecules can be found in ChEMBL document CHEMBL2062442, “Synthesis and biological evaluation of new N-acyl-homoserine-lactone analogues, based on triazole and tetrazole scaffolds, acting as LuxR-dependent quorum sensing modulators” (Bioorg Med Chem, 2012).

Assay type in all cases: functional
For assay [1], the target named is T1, Transcriptional activator protein LuxR (Aliivibrio fischeri) (UniProt P12746).
T1 sequence (whole entry): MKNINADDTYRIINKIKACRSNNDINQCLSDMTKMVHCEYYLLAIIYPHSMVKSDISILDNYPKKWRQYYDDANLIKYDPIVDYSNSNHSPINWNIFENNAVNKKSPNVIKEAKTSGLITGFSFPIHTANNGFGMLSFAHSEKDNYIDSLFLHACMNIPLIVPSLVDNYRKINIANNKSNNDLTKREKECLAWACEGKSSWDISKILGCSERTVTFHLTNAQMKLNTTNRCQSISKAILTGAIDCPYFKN
The assay is described as follows: Agonist activity at Vibrio fischeri LuxR expressed in Escherichia coli NM522 coexpressing LuxCDABE assessed as activation of 3-oxoC6-HSL-induced quorum sensing activation at 200 uM measured after 4 to 5 hrs by reporter gene assay. The gist of the method: (§1)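 E. coli biosensor carrying pSB401, in which V. fischeri luxR and the luxI promoter drive P. luminescens luxCDABE. Cultures were grown to exponential phase in Luria broth with tetracycline (20) at 30 °C. Analogues were added alone at up to 200 in microtitre plates. Luminescence was read after 4–5 h, at the maximal ratio of induced to background light. EC50 is the concentration giving 50% bioluminescence intensity.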
(A reporter such as luciferase makes a cellular process visible.)

Assay [2] has as its target T2, Transcriptional activator protein LuxR (Aliivibrio fischeri, UniProt P12746).
T2 sequence (P12746 whole entry): T1 sequence (whole entry)
The assay is described as follows: Antagonist activity at Vibrio fischeri LuxR expressed in Escherichia coli NM522 coexpressing LuxCDABE assessed as inhibition of 3-oxoC6-HSL-induced quorum sensing activation measured after 4 to 5 hrs by reporter gene assay. The procedure, abridged:
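The inhibition read-out is the decrease in bioluminescence induced by 200 nM 3-oxo-C6-HSL in E. coli carrying pSB401 (V. fischeri luxR/luxI promoter fused to P. luminescens luxCDABE). Cells were grown to exponential phase in Luria broth with tetracycline at 30 °C. Light was quantified by luminometer in microtitre plates after 4–5 h, when the ratio of induced to background light peaked.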

The target of assay [3] is T1, Transcriptional activator protein LuxR (Aliivibrio fischeri). The assay is described as follows: Agonist activity at Vibrio fischeri LuxR expressed in Escherichia coli NM522 coexpressing LuxCDABE assessed as activation of 3-oxoC6-HSL-induced quorum sensing activation measured after 4 to 5 hrs by reporter gene assay relative to control. The gist of the method:
as §1

Assay [4] addresses T2, Transcriptional activator protein LuxR. The assay is described as follows: Agonist activity at Vibrio fischeri LuxR expressed in Escherichia coli NM522 coexpressing LuxCDABE assessed as activation of 3-oxoC6-HSL-induced quorum sensing activation measured after 4 to 5 hrs by reporter gene assay. The gist of the method: as §1

For orientation: IC50 means the concentration that inhibits the measured activity by half. For orientation: EC50 means the concentration giving half of the maximal effect.

Calls of active or inactive are those of the source. The calls are words filed in the database; no cut-off is given here.

As to `CCCCCn1cc(CC(=O)OCC)nn1`, the outcome in assay [1] was inactive.

`CCCCCCn1nnnc1C1CCOC1=O` (racemic): in assay [2] (read-out: IC50), the half-maximal inhibitory concentration (IC50) worked out at 74 µM.

Regarding `CCCCCCCCCCCCc1cn(CC(=O)OCC)nn1`, the result in assay [1] was inactive.

In the case of `CCCCCCCCCCCCn1cc(CC(=O)O)nn1`, the outcome in assay [1] was inactive.

With `CCCCCc1cn(CC(=O)NO)nn1`, the outcome in assay [1] was inactive. Further, the half-inhibitory concentration (IC50) result in assay [2] is “Not Active”.

`CCCCCc1cn(CC(=O)O)nn1`: the outcome in assay [1] was inactive. Also, the IC50 entry in assay [2] is given as “Not Active”.

Regarding `CCCCCc1nnnn1C1CCOC1=O` (racemic), the Activity in assay [3] was 59 RLU. Also, in assay [4], the EC50 was 10 µM.

With `CCCCCCc1nnnn1C1CCOC1=O` (racemic), in assay [3], the Activity amounted to 102 RLU. The EC50 in assay [4] was found to be 35 µM.

Regarding `CCCCCCCCCCCCn1cc(CC(=O)OCC)nn1`, in assay [1], the result was inactive.

As to `CCCCCc1cn(CC(N)=O)nn1`, the outcome in assay [1] was inactive. In assay [2], the IC50 result is “Not Active”.

On to `CCCCCc1cn(CC(=O)OCC)nn1`, for which the result in assay [1] was inactive. For the same molecule, the IC50 in assay [2] (read-out: IC50) was determined as 94 µM.

Consider `CCCCn1nnnc1C1CCOC1=O` (racemic), for which the IC50 in assay [2] (read-out: IC50) is greater than 200 µM.

As for `CCCCCc1cn(C2CCOC2=O)nn1` (racemic), in assay [1], the outcome was inactive. The half-maximal inhibitory concentration (IC50) in assay [2] (read-out: IC50) turned out to be 51 µM.

On to `CCCCCCn1nnnc1CC(=O)OCC`, for which, in assay [2] (read-out: IC50), the IC50 is greater than 200 µM.

Regarding `CCCCCn1nnnc1C1CCOC1=O` (racemic), the half-inhibitory concentration (IC50) in assay [2] (read-out: IC50) turned out to be 80 µM.

For `CCCCCn1cc(CC(=O)O)nn1`, the result in assay [1] was inactive.

Regarding `CCCCCCCCCCCCc1cn(CC(=O)O)nn1`, the result in assay [1] was inactive.
